Assay type in all cases: functional
Assay [1] concerns the target T1, Guanine nucleotide-binding protein G(i) subunit alpha-3 (Homo sapiens, UniProt P08754). Description: Concentration required to stimulate binding of [35S]GTP-gamma-S, with G alpha i3. Summed up:
(§1)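 His-tagged recombinant Gαi subunits were expressed in E. coli BL21/DE3 and purified by IMAC. 3 pmol of subunit, native or in lipid vesicles, was incubated 30 min at 30 °C with 0.1 μM [35S]GTPγS in 50 mM Hepes-NaOH, 1 mM EDTA, 1 mM DTT and 100 μM MgSO4. The reaction was stopped with ice-cold buffer and filtered on cellulose nitrate. EC50 came from 1×10^-7 to 1×10^-4 M (eight concentrations).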
In general terms: Binding of GTPγS marks nucleotide exchange on a G protein.

For assay [2], the target named is T2, Guanine nucleotide-binding protein G(i) subunit alpha-1 (Homo sapiens, UniProt P63096). Description: Concentration required to stimulate binding of [35S]GTP-gamma-S, with G alpha i1. Summed up:
as §1

The target in assay [3] is T2, Guanine nucleotide-binding protein G(i) subunit alpha-1. Put plainly: Percent stimulation of [35S]GTP-gamma-S, binding to G alpha i1 at 5E-5 M of basal for 30 minutes. The essentials:
(§2)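 Recombinant His-tagged Gαi subunit (3 pmol, native or in lipid vesicles) was incubated with compound at 5×10^-5 M and 0.1 μM [35S]GTPγS, 30 min at 30 °C, in 50 mM Hepes-NaOH, 1 mM EDTA, 1 mM DTT, 100 μM MgSO4. Filter-bound GTPγS after ice-cold stop and cellulose-nitrate filtration is expressed as percent of basal.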

Assay [4] deals with T3, Guanine nucleotide-binding protein G(o) subunit alpha (Homo sapiens, UniProt P09471). Put plainly: Percent stimulation of [35S]GTP-gamma-S, binding to G alpha o1 at 5E-5 M of basal for 30 minutes. Summed up: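 With Gαo (3 pmol recombinant His-tagged subunit, native or vesicle-reconstituted), binding of 0.1 μM [35S]GTPγS was measured during 30 min at 20 °C with compound at 5×10^-5 M, in Hepes-NaOH buffer with EDTA, DTT and 100 μM MgSO4. Samples were filtered on cellulose nitrate, and the value is percent of basal binding.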
Target sequence in this assay (P09471 2-354 limits assumed): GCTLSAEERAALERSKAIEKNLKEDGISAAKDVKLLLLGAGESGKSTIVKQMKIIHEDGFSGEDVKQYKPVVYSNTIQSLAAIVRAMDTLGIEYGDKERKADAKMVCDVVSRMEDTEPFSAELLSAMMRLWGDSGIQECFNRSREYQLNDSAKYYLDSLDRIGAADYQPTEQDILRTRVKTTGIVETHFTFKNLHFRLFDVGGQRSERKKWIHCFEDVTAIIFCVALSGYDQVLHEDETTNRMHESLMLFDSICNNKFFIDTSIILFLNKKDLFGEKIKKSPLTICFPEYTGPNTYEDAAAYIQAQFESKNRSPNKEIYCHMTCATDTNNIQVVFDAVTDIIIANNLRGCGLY

The target in assay [5] is T3, Guanine nucleotide-binding protein G(o) subunit alpha. Put plainly: Concentration required to stimulate binding of [35S]GTP-gamma-S, with G alpha o1. Summed up: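 Gαo: His-tagged recombinant subunit from E. coli BL21/DE3, IMAC-purified. 3 pmol, native or vesicle-reconstituted, incubated 30 min at 20 °C with 0.1 μM [35S]GTPγS in Hepes-NaOH/EDTA/DTT/100 μM MgSO4 mix. The reaction was stopped with ice-cold Tris/MgCl2/NaCl buffer, filtered on cellulose nitrate and washed. EC50 was derived from eight concentrations spanning 1×10^-7 to 1×10^-4 M.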
Target sequence in this assay (P09471 whole entry): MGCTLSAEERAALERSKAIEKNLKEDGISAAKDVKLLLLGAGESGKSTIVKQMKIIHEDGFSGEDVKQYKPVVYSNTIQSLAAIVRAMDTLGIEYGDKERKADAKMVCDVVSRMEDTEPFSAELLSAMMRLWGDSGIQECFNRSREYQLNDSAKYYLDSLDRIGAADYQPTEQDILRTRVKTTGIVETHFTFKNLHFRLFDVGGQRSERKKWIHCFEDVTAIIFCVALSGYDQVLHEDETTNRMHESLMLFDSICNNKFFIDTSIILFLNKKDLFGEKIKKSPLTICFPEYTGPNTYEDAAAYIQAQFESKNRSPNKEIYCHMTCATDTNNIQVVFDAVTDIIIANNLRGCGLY

The target in assay [6] is T1, Guanine nucleotide-binding protein G(i) subunit alpha-3. Put plainly: Percent stimulation of [35S]GTP-gamma-S, binding to G alpha i3 at 3E-5 M of basal for 30 minutes.
Assay [7] shares this target. Description: Percent stimulation of [35S]GTP-gamma-S, binding to G alpha i3 at 5E-5 M of basal for 30 minutes. The essentials:
as §2

The values that follow come from ChEMBL document CHEMBL1140445, “Design, synthesis, and preliminary pharmacological evaluation of a set of small molecules that directly activate gi proteins” (J Med Chem, 2005).

pEC50: −log10 of the molar value.

T2 sequence (P63096 whole entry): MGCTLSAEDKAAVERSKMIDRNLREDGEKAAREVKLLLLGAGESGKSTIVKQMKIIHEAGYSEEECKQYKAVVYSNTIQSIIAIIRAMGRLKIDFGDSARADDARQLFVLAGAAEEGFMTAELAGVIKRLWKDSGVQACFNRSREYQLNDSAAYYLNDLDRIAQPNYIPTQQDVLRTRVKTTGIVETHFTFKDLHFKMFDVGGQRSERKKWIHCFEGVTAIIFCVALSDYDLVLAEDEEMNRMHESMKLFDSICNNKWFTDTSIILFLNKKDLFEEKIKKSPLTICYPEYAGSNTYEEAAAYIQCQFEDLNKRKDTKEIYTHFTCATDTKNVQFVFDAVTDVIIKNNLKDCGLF
T1 sequence (P08754 whole entry): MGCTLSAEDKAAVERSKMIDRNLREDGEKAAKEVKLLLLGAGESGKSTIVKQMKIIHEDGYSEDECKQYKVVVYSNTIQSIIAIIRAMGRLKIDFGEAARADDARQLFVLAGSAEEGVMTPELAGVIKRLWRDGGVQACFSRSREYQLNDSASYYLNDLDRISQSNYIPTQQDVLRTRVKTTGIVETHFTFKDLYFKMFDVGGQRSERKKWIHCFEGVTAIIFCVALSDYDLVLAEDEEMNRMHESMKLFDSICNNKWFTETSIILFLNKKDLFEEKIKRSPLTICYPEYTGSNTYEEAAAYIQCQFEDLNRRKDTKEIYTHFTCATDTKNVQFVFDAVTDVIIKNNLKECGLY

A word on the pEC50: it is −log10 of the EC50, conventionally taken in molar units. As for `CCCCCCCCCCCCCCCNN1CCNCC1`, the figures for the negative logarithm of the EC50 (pEC50) in assay [1], in assay [2] and in assay [5] were 4.72, 4.80 and 5.21, respectively. Also, the Stimulation worked out at 5060% in assay [3], 5580% in assay [4] and 5720% in assay [6].

With `CCCCCCCCCCCCCCCN1CCC(C2CCNCC2)CC1`, the pEC50 in assay [1] was 4.73; in assay [2], 4.72; in assay [5], 5.21. Moreover, the Stimulation in assay [3] amounted to 1510%; in assay [4], 1810%; in assay [7] it was 1640%.
